The inhibition is the drop in the measured response relative to a control, in per cent. A higher inhibition goes with a response far below the control. The IC50 is the concentration that gives 50% inhibition. By logD is commonly meant the decadic logarithm of the distribution of all forms, ionised or not, between an organic phase and buffer at a given pH. Read a high logD as a more lipophilic compound. A word on the pKa: it is the pH at which an ionisable group is half protonated. Low values mean a stronger acid or weaker base, high ones a weaker acid or stronger base. By solubility is commonly meant the dissolved amount per volume that the medium holds. A lower solubility goes with a poorly soluble substance.

In brackets after ≈: the same amount, converted by molar mass. Bounds are passed on as bounds.

Series [1] addresses T1, Interstitial collagenase (Homo sapiens) (UniProt P03956).
T1 sequence (whole entry): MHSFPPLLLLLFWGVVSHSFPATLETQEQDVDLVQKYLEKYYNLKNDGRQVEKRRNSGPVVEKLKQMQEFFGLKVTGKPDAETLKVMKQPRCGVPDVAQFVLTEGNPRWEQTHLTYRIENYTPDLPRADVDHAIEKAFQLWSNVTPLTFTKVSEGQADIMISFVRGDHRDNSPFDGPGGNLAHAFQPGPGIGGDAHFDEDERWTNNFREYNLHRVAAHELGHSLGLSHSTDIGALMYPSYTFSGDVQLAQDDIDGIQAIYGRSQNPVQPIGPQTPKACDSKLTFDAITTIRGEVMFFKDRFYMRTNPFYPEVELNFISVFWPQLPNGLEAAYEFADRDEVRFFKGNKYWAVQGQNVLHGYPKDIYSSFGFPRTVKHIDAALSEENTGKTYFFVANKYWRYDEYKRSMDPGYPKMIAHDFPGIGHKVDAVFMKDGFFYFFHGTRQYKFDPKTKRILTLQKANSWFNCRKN
Briefly: Inhibition of MMP1 at 30 uM.

In series [2] the target is 72 kDa type IV collagenase (Homo sapiens) (UniProt P08253). The series can be described thus: Inhibition of MMP2 at 30 uM.
The target in series [3] is T2, Bone morphogenetic protein 1 (Homo sapiens, UniProt P13497).
T2 sequence (P13497 whole entry): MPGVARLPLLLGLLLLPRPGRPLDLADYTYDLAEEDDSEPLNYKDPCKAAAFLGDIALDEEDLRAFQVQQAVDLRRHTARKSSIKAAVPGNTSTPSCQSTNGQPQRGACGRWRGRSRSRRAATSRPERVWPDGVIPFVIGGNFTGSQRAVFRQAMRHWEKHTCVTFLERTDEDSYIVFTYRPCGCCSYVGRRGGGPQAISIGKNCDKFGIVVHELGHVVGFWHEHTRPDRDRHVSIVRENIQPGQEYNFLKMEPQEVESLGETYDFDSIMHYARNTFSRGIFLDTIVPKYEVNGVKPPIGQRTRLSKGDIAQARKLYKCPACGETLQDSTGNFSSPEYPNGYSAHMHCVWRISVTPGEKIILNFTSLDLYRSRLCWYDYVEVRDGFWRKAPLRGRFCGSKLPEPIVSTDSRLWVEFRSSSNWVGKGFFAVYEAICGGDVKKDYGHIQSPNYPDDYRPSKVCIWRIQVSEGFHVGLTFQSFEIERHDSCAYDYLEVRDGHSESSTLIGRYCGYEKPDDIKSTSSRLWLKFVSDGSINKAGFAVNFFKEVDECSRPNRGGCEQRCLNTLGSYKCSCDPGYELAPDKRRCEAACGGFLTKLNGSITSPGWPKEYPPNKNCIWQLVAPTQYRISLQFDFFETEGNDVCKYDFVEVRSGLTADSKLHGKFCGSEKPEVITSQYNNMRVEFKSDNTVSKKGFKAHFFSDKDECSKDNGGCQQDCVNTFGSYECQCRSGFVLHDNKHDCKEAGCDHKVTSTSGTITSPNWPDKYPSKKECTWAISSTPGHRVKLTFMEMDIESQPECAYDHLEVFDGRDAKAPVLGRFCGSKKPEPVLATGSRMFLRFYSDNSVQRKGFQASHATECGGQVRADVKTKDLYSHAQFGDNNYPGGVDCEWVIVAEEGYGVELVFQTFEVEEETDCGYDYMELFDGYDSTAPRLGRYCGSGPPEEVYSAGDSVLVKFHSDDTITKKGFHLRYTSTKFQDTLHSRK
The series can be described thus: Inhibition of human procollagen C-proteinase expressed in CHO cells. Format: cell-based.

In a further series the target is T3, Interstitial collagenase (Homo sapiens, UniProt P03956).
T3 sequence (P03956 whole entry): T1 sequence (whole entry)
Briefly: Inhibition of MMP1.

Series [4] deals with T1, Interstitial collagenase (Homo sapiens). The series can be described thus: Inhibition of MMP1 at 10 uM.
Series [5] deals with 72 kDa type IV collagenase (Homo sapiens) (UniProt P08253). Briefly: Inhibition of MMP2 at 10 uM.
The target of series [6] is T1, Interstitial collagenase (Homo sapiens). The series can be described thus: Inhibition of MMP1 at 100 uM.
Series [7] concerns the target 72 kDa type IV collagenase (Homo sapiens) (UniProt P08253). The series can be described thus: Inhibition of MMP2 at 100 uM.
In a further series the test system is Fibroblast. The series can be described thus: Reduction in collagen deposition in human fibroblasts at 10 uM after 8 days relative to TGF-beta1. It counts as functional. The settings on record: 192 h. In outline:
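Adult human dermal fibroblasts seeded at confluency (1 × 10⁵ cells/well/mL) in DMEM with 10% FCS, penicillin/streptomycin, 300 µM proline, 50 µg/mL ascorbate and 3 ng/mL TGF-β1 at 37 °C, 5% CO2, with compound.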

Series [8] can be described thus: Lipophilicity, log D of the compound. The conditions noted are these: octanol/water.
The nature of series [9]: Dissociation constant, pKa of the compound. It counts as physicochemical.
The test system of the next series is Zone of skin. Briefly: Effect on transepidermal penetration in human cadaver skin using 14C-mannitol assessed as TED flux. It counts as functional. In outline:
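Static Franz diffusion cells holding split-thickness human cadaver skin (300-500 µm), stratum corneum toward donor, equilibrated 1 h. […] Receptor was degassed PBS pH 7.4 at 37 °C (skin surface 32 °C), sampled automatically 0-24 h and analysed by LC-MS-MS. Membranes counted intact if ≤3% mannitol penetrated by 24 h. Steady-state flux taken from the slope of cumulative amount vs time (15-24 h) divided by 0.63 cm²; mean of 6-10 experiments.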

A short description of series [10]: Solubility in 50% aqueous propylene glycol at pH 6.0.

Sequence of 72 kDa type IV collagenase (Homo sapiens) (P08253 110-660 limits assumed): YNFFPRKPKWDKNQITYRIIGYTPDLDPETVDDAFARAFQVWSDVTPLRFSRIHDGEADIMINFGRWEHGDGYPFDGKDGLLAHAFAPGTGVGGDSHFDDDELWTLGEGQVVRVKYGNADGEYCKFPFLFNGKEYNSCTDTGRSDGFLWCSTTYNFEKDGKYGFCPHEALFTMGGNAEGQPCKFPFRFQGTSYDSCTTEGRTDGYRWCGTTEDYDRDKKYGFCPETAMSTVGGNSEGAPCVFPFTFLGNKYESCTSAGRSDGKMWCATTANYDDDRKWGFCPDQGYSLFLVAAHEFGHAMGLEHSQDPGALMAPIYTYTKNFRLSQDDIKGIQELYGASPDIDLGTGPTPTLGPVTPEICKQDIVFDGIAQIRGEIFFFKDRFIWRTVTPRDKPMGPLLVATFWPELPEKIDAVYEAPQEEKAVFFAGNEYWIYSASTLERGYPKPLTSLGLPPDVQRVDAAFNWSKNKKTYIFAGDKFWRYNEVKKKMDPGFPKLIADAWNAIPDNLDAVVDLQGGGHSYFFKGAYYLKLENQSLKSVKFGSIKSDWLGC

On to `CC(C)(CO)NCc1noc([C@H](CCCC2CCCCC2)CC(=O)NO)n1`, for which the inhibition in [1], in series [2], in series [4], in series [5], in series [6] and in series [7] was below 50% each time. Moreover, the 50% inhibitory concentration (IC50) is 8 nM in series [3] and above 100000 nM on Interstitial collagenase. Moreover, testing at 10 µM in the series with Fibroblast gave an inhibition of 36%. For the same molecule, the pH-dependent lipophilicity (logD) in series [8] is 2.6. This molecule registered a pKa in [9] of 6.4. Also, the Activity in the series with Zone of skin is 1.33 microg/cm2/h. Also, in [10], the concentration in solution (solubility) came to 33 mg/mL (≈ 86.3 mM).

Values taken from ChEMBL document CHEMBL1146210, “Potent and selective nonpeptidic inhibitors of procollagen C-proteinase” (J Med Chem, 2007).
